Data as given in PubChem BioAssay AID602219 (Southern Research Specialized Biocontainment Screening …, 2012).
pIC50: −log10 of the molar value. Results filed as inconclusive are left out. Active and inactive are the calls of the source.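 The calls were made as follows: active = inhibition of 30% or more at any tested concentration; inactive = the rest, inconclusive results apart.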

These compounds were tested against M1-family alanyl aminopeptidase (Plasmodium falciparum 3D7) (assay: malaria M1 alanyl aminopeptidase inhibitors – biochemical, QFRET, H-Leu-NHMec substrate, set 2, selectivity assay for PfM18AAP inhibitor project, dose response (AID 602219)). Settings: recombinant PfM1AAP, H-Leu-NHMec fluorogenic cleavage.
Procedure, shortened: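 Assay system – purified recombinant Plasmodium falciparum M1 alanyl aminopeptidase (rPfM1AAP) · Input – 5 µg/mL rPfM1AAP · Replication – triplicate · Signal – fluorescence of released NHMec, excitation 370 nm, emission 460 nm · Measure – IC50 from 4-parameter logistic fit, limits fixed 0–100% · Also added – 0.1 mM H-Leu-NHMec · Timing – enzyme reaction 90 min at room temperature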

pIC50, active:
CN1CCN(c2nc(-c3ccc(O)c(O)c3)cs2)CC1 4.15
Oc1ccc(CCNc2ccnc3ccccc23)cc1O 4.33
Oc1ccc(-c2csc(Nc3ncccn3)n2)cc1O 4.59
Oc1ccc(-c2csc(NC3CCCC3)n2)cc1O 4.20
Oc1ccc(CCNc2c3ccccc3nc3ccccc23)cc1O 4.53

Same assay, conditions: recombinant PfM1AAP, H-Leu-NHMec fluorogenic cleavage; at 100 µM (top of the series)

inhibition, inactive:
CN1CCN(CCCc2ccc(O)c(O)c2)CC1
CN1CCN(CCc2ccc(O)c(O)c2)CC1
COc1ccc(CCCN2CCN(C)CC2)cc1OC
COc1ccc(CCNC(c2ccccc2)c2ccccc2)cc1OC
